Reference: ChEMBL document CHEMBL3792373, “Anti-methicillin resistant Staphylococcus aureus activity, synergism with oxacillin and molecular docking studies of metronidazole-triazole hybrids” (Eur J Med Chem, 2016)
Values after ≈ are worked out from the molar mass of the structure shown.

Columns and labels:
[1] = test system: Staphylococcus aureus; assay: Antimicrobial activity against methicillin-resistant Staphylococcus aureus isolate 18a after 24 hrs by agar plate dilution method in presence of oxacillin (1:1); type: functional
Method in brief: (§1)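 Test compound and oxacillin mixed 1:1, each at 32 µg/mL in the mixture, then serially diluted into agar plates. Clinical MRSA isolates at McFarland 0.5 in water were spotted onto the plates and incubated 24 h at 37 °C. Growth was read as white spots. NCTC 6571 S. aureus served as the dilution-series control.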

[2] = test system: Staphylococcus aureus; assay: Antimicrobial activity against methicillin-resistant Staphylococcus aureus isolate 23a after 24 hrs by agar plate dilution method; type: functional
Method in brief: (§2)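 Clinical MRSA isolates from axilla/nasal swabs, identified by mannitol salt agar, Gram stain and coagulase test. Agar plate dilution with compound series 0.03–128 µg/mL. Inoculum suspended in water to McFarland 0.5. Incubation 24 h at 37 °C. MIC read as the lowest level without white growth spots. Dilution series quality-controlled with S. aureus NCTC 6571.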

[3] = Cytotoxicity against human THP1 cells upto 50 uM treated 3 times per week for 14 days by MTT assay; type: cell-based; conditions: thp-1, 336 h
[4] = test system: Staphylococcus aureus; assay: Bactericidal activity against methicillin-resistant Staphylococcus aureus isolate 1a assessed as reduction in colony counts at 32 ug/ml after 20 hrs by pour plate method in presence of oxacillin (1:1) (reference value: 12.73 +/- 0.223 log10CFU/ml); type: functional
[5] = test system: Staphylococcus aureus; assay: Bactericidal activity against methicillin-resistant Staphylococcus aureus isolate 1a assessed as reduction in colony counts at 32 ug/ml after 16 hrs by pour plate method (reference value: 12.50 +/- 0.291 log10CFU/ml); type: functional
[6] = test system: Staphylococcus aureus; assay: Antimicrobial activity against methicillin-resistant Staphylococcus aureus isolate 20a after 24 hrs by agar plate dilution method; type: functional; method in brief: as §2
[7] = test system: Staphylococcus aureus; assay: Antimicrobial activity against methicillin-resistant Staphylococcus aureus isolate 7a after 24 hrs by agar plate dilution method in presence of oxacillin (1:1); type: functional
Method in brief: (§3)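 Clinical MRSA isolates, from axilla/nasal swabs and identified by mannitol salt agar, Gram stain and coagulase test. […] Inoculum adjusted to McFarland 0.5 in water. Plates incubated 24 h at 37 °C and scored for growth spots. Dilution series quality-controlled with S. aureus NCTC 6571. Combination lines used a 1:1 mixture with oxacillin.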

[8] = test system: Staphylococcus aureus; assay: Antimicrobial activity against methicillin-resistant Staphylococcus aureus isolate 2a after 24 hrs by agar plate dilution method in presence of oxacillin (1:1); type: functional; method in brief: as §1
[9] = test system: Staphylococcus aureus; assay: Antimicrobial activity against methicillin-resistant Staphylococcus aureus isolate 8a after 24 hrs by agar plate dilution method in presence of oxacillin (1:1); type: functional; method in brief: as §3
[10] = test system: Staphylococcus aureus; assay: Antimicrobial activity against methicillin-resistant Staphylococcus aureus isolate 25a after 24 hrs by agar plate dilution method; type: functional; method in brief: as §2
[11] = test system: Staphylococcus aureus; assay: Antimicrobial activity against methicillin-resistant Staphylococcus aureus isolate 2a after 24 hrs by agar plate dilution method; type: functional; method in brief: as §2
[12] = test system: Staphylococcus aureus; assay: Antimicrobial activity against methicillin-resistant Staphylococcus aureus isolate 30a after 24 hrs by agar plate dilution method; type: functional; method in brief: as §2
[13] = test system: Staphylococcus aureus; assay: Antimicrobial activity against methicillin-resistant Staphylococcus aureus isolate 21a after 24 hrs by agar plate dilution method; type: functional; method in brief: as §2
[14] = test system: Staphylococcus aureus; assay: Bactericidal activity against methicillin-resistant Staphylococcus aureus isolate 1a assessed as reduction in colony counts at 32 ug/ml after 8 hrs by pour plate method (reference value: 8.30 +/- 0.442 log10CFU/ml); type: functional
[15] = test system: Staphylococcus aureus; assay: Antimicrobial activity against methicillin-resistant Staphylococcus aureus isolate 24a after 24 hrs by agar plate dilution method; type: functional; method in brief: as §2
[16] = test system: Staphylococcus aureus; assay: Bactericidal activity against methicillin-resistant Staphylococcus aureus isolate 1a assessed as reduction in colony counts at 32 ug/ml after 20 hrs by pour plate method (reference value: 12.73 +/- 0.223 log10CFU/ml); type: functional
[17] = test system: Staphylococcus aureus; assay: Antimicrobial activity against methicillin-resistant Staphylococcus aureus isolate 4a after 24 hrs by agar plate dilution method; type: functional; method in brief: as §2
[18] = test system: Staphylococcus aureus; assay: Antimicrobial activity against methicillin-resistant Staphylococcus aureus isolate 28a after 24 hrs by agar plate dilution method in presence of oxacillin (1:1); type: functional; method in brief: as §1
[19] = test system: Staphylococcus aureus; assay: Bactericidal activity against methicillin-resistant Staphylococcus aureus isolate 1a assessed as reduction in colony counts at 32 ug/ml after 12 hrs by pour plate method (reference value: 10.12 +/- 0.428 log10CFU/ml); type: functional
[20] = test system: Staphylococcus aureus; assay: Antimicrobial activity against methicillin-resistant Staphylococcus aureus isolate 22a after 24 hrs by agar plate dilution method in presence of oxacillin (1:1); type: functional; method in brief: as §1
[21] = test system: Staphylococcus aureus; assay: Bactericidal activity against methicillin-resistant Staphylococcus aureus isolate 1a assessed as reduction in colony counts at 32 ug/ml after 8 hrs by pour plate method in presence of oxacillin (1:1) (reference value: 8.30 +/- 0.442 log10CFU/ml); type: functional
[22] = test system: Staphylococcus aureus; assay: Antimicrobial activity against methicillin-resistant Staphylococcus aureus isolate 23a after 24 hrs by agar plate dilution method in presence of oxacillin (1:1); type: functional; method in brief: as §1
[23] = test system: Staphylococcus aureus; assay: Antimicrobial activity against methicillin-resistant Staphylococcus aureus isolate 11a after 24 hrs by agar plate dilution method in presence of oxacillin (1:1); type: functional; method in brief: as §1
[24] = test system: Staphylococcus aureus; assay: Antimicrobial activity against methicillin-resistant Staphylococcus aureus isolate 3a after 24 hrs by agar plate dilution method in presence of oxacillin (1:1); type: functional; method in brief: as §1
[25] = test system: Staphylococcus aureus; assay: Antimicrobial activity against methicillin-resistant Staphylococcus aureus isolate 9a after 24 hrs by agar plate dilution method in presence of oxacillin (1:1); type: functional; method in brief: as §3
[26] = test system: Staphylococcus aureus; assay: Antimicrobial activity against methicillin-resistant Staphylococcus aureus isolate 12a after 24 hrs by agar plate dilution method in presence of oxacillin (1:1); type: functional; method in brief: as §1
[27] = test system: Staphylococcus aureus; assay: Antimicrobial activity against methicillin-resistant Staphylococcus aureus isolate 8a after 24 hrs by agar plate dilution method; type: functional; method in brief: as §3
[28] = test system: Staphylococcus aureus; assay: Antimicrobial activity against methicillin-resistant Staphylococcus aureus isolate 20a after 24 hrs by agar plate dilution method in presence of oxacillin (1:1); type: functional; method in brief: as §1
[29] = test system: Staphylococcus aureus; assay: Antimicrobial activity against methicillin-resistant Staphylococcus aureus isolate 13a after 24 hrs by agar plate dilution method in presence of oxacillin (1:1); type: functional; method in brief: as §1
[30] = test system: Staphylococcus aureus; assay: Bactericidal activity against methicillin-resistant Staphylococcus aureus isolate 1a assessed as reduction in colony counts at 32 ug/ml after 24 hrs by pour plate method (reference value: 12.64 +/- 0.224 log10CFU/ml); type: functional
[31] = test system: Staphylococcus aureus; assay: Bactericidal activity against methicillin-resistant Staphylococcus aureus isolate 1a assessed as reduction in colony counts at 32 ug/ml after 12 hrs by pour plate method in presence of oxacillin (1:1) (reference value: 10.12 +/- 0.428 log10CFU/ml); type: functional
[32] = test system: Staphylococcus aureus; assay: Antimicrobial activity against methicillin-resistant Staphylococcus aureus isolate 3a after 24 hrs by agar plate dilution method; type: functional; method in brief: as §2
[33] = test system: Staphylococcus aureus; assay: Antimicrobial activity against methicillin-resistant Staphylococcus aureus isolate 29a after 24 hrs by agar plate dilution method in presence of oxacillin (1:1); type: functional; method in brief: as §1
[34] = test system: Staphylococcus aureus; assay: Antimicrobial activity against methicillin-resistant Staphylococcus aureus isolate 9a after 24 hrs by agar plate dilution method; type: functional; method in brief: as §3
[35] = test system: Staphylococcus aureus; assay: Antimicrobial activity against methicillin-resistant Staphylococcus aureus isolate 21a after 24 hrs by agar plate dilution method in presence of oxacillin (1:1); type: functional; method in brief: as §1
[36] = test system: Staphylococcus aureus; assay: Antimicrobial activity against methicillin-resistant Staphylococcus aureus isolate 1a after 24 hrs by agar plate dilution method in presence of oxacillin (1:1); type: functional; method in brief: as §1
[37] = test system: Staphylococcus aureus; assay: Antimicrobial activity against methicillin-resistant Staphylococcus aureus isolate 14a after 24 hrs by agar plate dilution method in presence of oxacillin (1:1); type: functional; method in brief: as §1

With `Cc1ncc([N+](=O)[O-])n1CCn1cc(COc2c(Cl)cccc2Cl)nn1` the MIC [1] was 4 mg/L, the MIC [2] was over 128 mg/L and the Activity [3] was “Non-toxic”. It also gave an Activity [4] of 5.26 log10CFU/ml, an Activity [5] of 5.53 log10CFU/ml and an MIC [6] of over 128 mg/L. For the same compound, the MIC [7] was 1 mg/L, the MIC [8] was 1 mg/L and the MIC [9] was 1 mg/L. The MIC [10] was 64 mg/L (≈ 161 µM), the MIC [11] was 4 mg/L (≈ 10.1 µM) and the MIC [12] was 64 mg/L (≈ 161 µM). The MIC [13] was 4 mg/L (≈ 10.1 µM), the Activity [14] was 6.05 log10CFU/ml and the MIC [15] was over 128 mg/L. It also gave an Activity [16] of 5.57 log10CFU/ml, an MIC [17] of 4 mg/L (≈ 10.1 µM) and an MIC [18] of 1 mg/L. For the same compound, the Activity [19] was 5.96 log10CFU/ml, the MIC [20] was 4 mg/L and the Activity [21] was 5.85 log10CFU/ml. For the same compound, the MIC [22] was 4 mg/L, the MIC [23] was 1 mg/L and the MIC [24] was 1 mg/L. The MIC [25] was 2 mg/L, the MIC [26] was 2 mg/L and the MIC [27] was 4 mg/L (≈ 10.1 µM). It also gave an MIC [28] of 2 mg/L, an MIC [29] of 4 mg/L and an Activity [30] of 5.84 log10CFU/ml. It also gave an Activity [31] of 5.91 log10CFU/ml, an MIC [32] of 4 mg/L (≈ 10.1 µM) and an MIC [33] of 4 mg/L. For the same compound, the MIC [34] was 8 mg/L (≈ 20.1 µM), the MIC [35] was 1 mg/L and the MIC [36] was 1 mg/L. The MIC [37] was 4 mg/L.
